Shown is part of a subset that was picked to be rich in hits.
bCat KO growth: beta-catenin-lacking colon tumor cell growth suppression; HCT116 beta-catenin knockout viability, CellTiter-Glo, 60 h; hits give low values; viability, % at 10 µM; 140,000 compounds, 1.5% hits;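 active means viability at or under a set limit, the compound median less 4 SD, cut at about 6% in these data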
Lung fibro prol: blocks proliferation of human lung fibroblasts | AID 719 | 85,000 compounds, 1.1% hits | LL 47 human lung fibroblast viability, ATP luminescence; hits give low values | viability, % at 10 µM;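 active means viability at or below 50% in the single dose screen; inactive means viability above 50%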;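 further: compound exposure lasted 72 h before the ATP readout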
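Signal: luminescent ATP detection, CellTiter-Glo; assay system: LL 47 human lung fibroblasts; input: 1,150 cells/well; incubation: overnight cell rest, 72 h compound treatment at 37 °C; measure: % viability versus median cells-only luminescence; medium: IMEM growth medium with 15% fetal bovine serum; dosing: compound addition at 0.1% DMSO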
HCT116 PTEN-null: suppresses growth of cells with PTEN deletion. HCT116 PTEN-null viability, CellTiter-Glo, 60 h; hits give low values. viability, % at 10 µM. 140,000 compounds, 1.2% hits. AID 827;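 active means viability at or below a set limit, 4 SD under the median of all tested compounds, cut at about 3.7% in these data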;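 further: PTEN knockout HCT116 line with beta catenin targeted HCT116 as companion control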
H69AR growth 86K: blocks growth of human H69AR lung tumor cells | H69AR lung tumor viability, ATP luminescence, 72 h; hits give low values | viability, % at 10 µM | 85,000 compounds, 6% hits;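 active means viability at or below 40%; inactive means viability above 40%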;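 further: multidrug resistant small cell line overexpressing MRP-1 efflux transporter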
PTK2B oligo ant: blocks oligomerization of human Pyk2 in cells; AID 1347419; z-score (the deposit names both 25 µM and 10 µM); Q14289; 99,000 compounds, 0.83% hits; Q293 cells, Pyk2 FERM NanoBiT luminescence; hits give low values;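 active means Z-score of -3 or lower, scaled per plate to the spread of control and sample wells; inactive means z-score above -3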;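 further: negative z-score means lost luminescence so less FERM oligomerization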
Target sequence (Q14289 whole entry, looked up): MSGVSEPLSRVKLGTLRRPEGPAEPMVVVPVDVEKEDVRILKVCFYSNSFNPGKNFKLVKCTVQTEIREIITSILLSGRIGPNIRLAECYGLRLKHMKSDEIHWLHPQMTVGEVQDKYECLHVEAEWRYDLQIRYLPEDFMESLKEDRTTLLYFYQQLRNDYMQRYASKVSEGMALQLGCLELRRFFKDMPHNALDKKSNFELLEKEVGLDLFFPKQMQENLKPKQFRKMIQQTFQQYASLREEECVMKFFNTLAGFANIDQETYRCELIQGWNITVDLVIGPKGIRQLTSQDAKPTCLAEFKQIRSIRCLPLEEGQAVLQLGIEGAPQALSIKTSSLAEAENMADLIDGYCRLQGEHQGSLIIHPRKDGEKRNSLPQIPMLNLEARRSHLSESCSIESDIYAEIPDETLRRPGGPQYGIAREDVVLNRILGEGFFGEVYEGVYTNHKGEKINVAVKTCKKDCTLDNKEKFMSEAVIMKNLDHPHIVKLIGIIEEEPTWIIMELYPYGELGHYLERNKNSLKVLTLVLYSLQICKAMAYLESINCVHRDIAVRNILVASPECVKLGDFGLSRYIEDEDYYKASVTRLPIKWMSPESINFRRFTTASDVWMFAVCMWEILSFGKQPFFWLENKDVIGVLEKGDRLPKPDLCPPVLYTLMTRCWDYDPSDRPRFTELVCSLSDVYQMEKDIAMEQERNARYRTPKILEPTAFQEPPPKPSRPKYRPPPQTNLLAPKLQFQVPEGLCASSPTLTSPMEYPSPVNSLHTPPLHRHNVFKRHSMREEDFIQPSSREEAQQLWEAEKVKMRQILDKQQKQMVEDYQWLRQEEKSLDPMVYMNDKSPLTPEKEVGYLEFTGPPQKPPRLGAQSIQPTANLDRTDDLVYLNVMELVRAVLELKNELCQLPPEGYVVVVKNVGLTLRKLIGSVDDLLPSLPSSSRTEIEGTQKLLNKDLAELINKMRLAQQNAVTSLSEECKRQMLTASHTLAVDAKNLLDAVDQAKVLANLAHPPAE
HUVEC inhibit: inhibitors of human endothelial cell proliferation; HUVEC proliferation, CellTiter-Glo luminescence, 72 h; hits give low values; viability, % at 10 µM (by protocol); 86,000 compounds, 1.1% hits;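 active means viability at or below 30%; inactive means viability above 30%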
A number is an active result; - = inactive; . = no result shown.

SMILES	bCat KO growth	Lung fibro prol	HCT116 PTEN-null	H69AR growth 86K	PTK2B oligo ant	HUVEC inhibit
C[C@@H](O)C1NC(=O)[C@H](CCCCN)NC(=O)c2cc([N+](=O)[O-])cc(I)c2OCC[C@@H](C(N)=O)NC1=O (stereo partly drawn)	-	.	-	.	.	.
O=c1[nH][nH]c(-c2ccccc2O)c1C(C[N+](=O)[O-])c1ccccc1 (stereo not drawn)	5.7	.	-	.	.	.
Cc1ccc(-c2noc(C3CCN(S(=O)(=O)c4ccc5c(c4)OCCO5)CC3)n2)o1	-	-	-	40	-	-
CCOC(=O)CSc1nc(N)c(C#N)c(CC(C)C)c1C#N	-	-	-	-	-	-
CCOc1cccc(CNc2ccc(O)cc2)c1OCc1ccc(Cl)cc1	0.8	.	1.9	.	-	.
CCOC(=O)c1c(CN2CCN(CCO)CC2)n(C)c2cc(Br)c(OC)cc12	-	-	-	16	-	-
Cc1cc(C)cc(OCC(=O)Nc2cccc(-c3nnc(-c4ccco4)o3)c2)c1	-	-	-	-	-3.9	-
CCOc1cc(-c2c(C#N)c(N)nc3c2CCCC3C)ccc1O (stereo not drawn)	-	-	-	31.1	-3.07	-
CC(=O)SC(C[N+](=O)[O-])c1cn(C(C)=O)c2ccccc12 (stereo not drawn)	-	2.6	-	2.3	-	-
CC(=O)Nc1c(O)n(C)c2ccccc12	-	.	-	.	-	.
Cc1cc(C(=O)N2CCN(c3cccc(Cl)c3)CC2)c(C)o1	-	-	-	16	-	-
O=c1c2ccccc2nc(-c2ccccc2)n1Cc1ccco1	-	-	-	-	-	-
CCCCn1c(N)nc2ccccc21	-	-	-	-	-	-
CCCCC(=O)Nc1cccc(C(=O)N/N=C/c2ccc(OC)cc2OC)c1	-	.	-	.	.	.
COc1cc(/C=N/O)cc(Cl)c1OC	-	.	-	.	.	.
O=C1c2[nH]nc(-c3ccccc3O)c2C(c2ccccc2F)N1Cc1ccco1 (stereo not drawn)	-	-	-	4.5	-3.4	-
C=CCOC(=O)C1=C(C)NC(SCC(=O)N(CC)CC)=C(C#N)C1c1ccco1 (stereo not drawn)	-	-	-	35	-	-
CCCN(CCC)C(=O)CCSCCC(=O)N(CCC)CCC	-	.	-	.	.	.
CCC1CCc2c(sc(NC(=O)C3c4ccccc4Oc4ccccc43)c2C(N)=O)C1 (stereo not drawn)	-	.	-	.	.	.
COc1cc(NC(=O)CN(C)C2CCCCC2)c(C)cc1[N+](=O)[O-]	-	.	-	.	.	.
CCOc1ccc(Cl)cc1S(=O)(=O)N1CCN(c2ccc(C)c(C)c2)CC1	-	-	-	39	-	-
CCN(CC)S(=O)(=O)c1ccc(OC)c(NC(=O)CSc2ccccc2)c1	-	.	-	.	-	.
Cc1oc(-c2ccccc2F)nc1CN1CCC(C(=O)NCc2cccnc2)CC1	-	-	-	-	-	-
CCOC(=O)c1cnc(-n2nc(C)cc2C)nc1N1CC(C)OC(C)C1 (stereo not drawn)	.	-	.	-	-	-
CC1(C)Cc2noc(N)c2C(C)(C)N1OC(=O)c1ccco1	-	-	-	-	-	-
SMILES	bCat KO growth	Lung fibro prol	HCT116 PTEN-null	H69AR growth 86K	PTK2B oligo ant	HUVEC inhibit
Cc1cccc(C)c1OCC(=O)N=Nc1c(O)[nH]c2ccc(Br)cc12	-	-	-	1.9	-	17
CC(C)c1nnc(NC(=O)c2c(O)c3cccc4c3n(c2=O)CC4)s1	.	-	.	28	.	-
O=C(c1c(F)c(F)c(F)c(F)c1F)N(Cc1ccccc1)Cc1ccccc1	-	-	-	36	-	-
COc1ccc2cc3cc(C(=O)N4CCN(c5ccccc5)CC4)oc3nc2c1	-	-	-	-	-	-
CCC(C)NS(=O)(=O)c1ccc(OCC(=O)N2CCCCC2)cc1 (stereo not drawn)	-	-	-	-	-	-
CCC(=O)NC(Nc1nc(C)cs1)(C(=O)OC)C(F)(F)F (stereo not drawn)	-	.	-	.	.	.
N=c1sc2ccccc2n1-c1ccccc1	-	-	-	31	-	-
Cc1cc(C)c2oc(-c3ccc(Cl)c(NC(=O)c4ccc(C#N)cc4F)c3)nc2c1	-	20	-	22	-	-
COc1ccc(N2CCN(Cc3cc(=O)oc4cc(C)c(Cl)cc34)CC2)cc1	-	-	-	24	-	-

Assay outcomes deposited in PubChem by several laboratories.
